In ChEMBL document CHEMBL4732237, “Discovery of 4-alkoxy-2-aryl-6,7-dimethoxyquinolines as a new class of topoisomerase I inhibitors endowed with potent in vitro anticancer activity” (2021):

Tests used:
HOP-92 = assay: Growth inhibition of human HOP-92 cells at 10 uM incubated for 48 hrs by sulforhodamine B assay relative to control; type: functional; details: read-out: GI
How it was run: (§1)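 NCI-60 single-dose screen. Cells were grown in RPMI 1640 with 5% FBS and 2 mM L-glutamine and plated 24 h before drug addition. Compound was added at one concentration in DMSO-derived medium and incubated for 48 h at 37 °C in 5% CO2. Read-out was SRB protein stain at 515 nm. Result is percent growth versus the no-drug control and the time-zero cell count; values below 0 indicate lethality.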

NCI-H226 = assay: Growth inhibition of human NCI-H226 cells at 10 uM incubated for 48 hrs by sulforhodamine B assay relative to control; type: functional; details: read-out: GI
How it was run: (§2)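 NCI one-dose screen. Cells grown in RPMI 1640 with 5% FBS and 2 mM L-glutamine, plated and incubated 24 h at 37 °C, 5% CO2. DMSO-dissolved drug added, then 48 h further incubation. Adherent cells fixed with cold TCA, suspension cells fixed after settling. Stained with 0.4% SRB, absorbance read at 515 nm. Reported as percent growth relative to no-drug control and time-zero cell number.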

SF-295 = assay: Growth inhibition of human SF-295 cells at 10 uM incubated for 48 hrs by sulforhodamine B assay relative to control; type: functional; details: read-out: GI; how it was run: as §2
LOX IMVI [1] = assay: Growth inhibition of human LOX IMVI cells at 10 uM incubated for 48 hrs by sulforhodamine B assay relative to control; type: functional; details: read-out: GI; how it was run: as §1
Malme-3M = assay: Growth inhibition of human Malme-3M cells at 10 uM incubated for 48 hrs by sulforhodamine B assay relative to control; type: functional; details: read-out: GI; how it was run: as §2
SK-MEL-28 = assay: Growth inhibition of human SK-MEL-28 cells at 10 uM incubated for 48 hrs by sulforhodamine B assay relative to control; type: functional; details: read-out: GI; how it was run: as §2
SK-MEL-5 = assay: Growth inhibition of human SK-MEL-5 cells at 10 uM incubated for 48 hrs by sulforhodamine B assay relative to control; type: functional; details: read-out: GI; how it was run: as §2
A498 = assay: Growth inhibition of human A498 cells at 10 uM incubated for 48 hrs by sulforhodamine B assay relative to control; type: functional; details: read-out: GI
How it was run: (§3)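 NCI one-dose screen across a 59-line panel. Cells were grown in RPMI 1640 with 5% FBS and 2 mM L-glutamine, plated and pre-incubated 24 h, then exposed to drug for 48 h at 37 °C, 5% CO2. Adherent cells were fixed with cold TCA (10% final), stained with 0.4% SRB in 1% acetic acid and read at 515 nm. Result is percent growth relative to no-drug control and time-zero cell count.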

SN12C = assay: Growth inhibition of human SN12C cells at 10 uM incubated for 48 hrs by sulforhodamine B assay relative to control; type: functional; details: read-out: GI; how it was run: as §2
MDA-MB-231 = assay: Growth inhibition of human MDA-MB-231 cells at 10 uM incubated for 48 hrs by sulforhodamine B assay relative to control; type: functional; details: read-out: GI; how it was run: as §1
Hs-578T = assay: Growth inhibition of human HS-578T cells at 10 uM incubated for 48 hrs by sulforhodamine B assay relative to control; type: functional; details: read-out: GI; how it was run: as §1
BT-549 = assay: Growth inhibition of human BT-549 cells at 10 uM incubated for 48 hrs by sulforhodamine B assay relative to control; type: functional; details: read-out: GI; how it was run: as §1
T47D = assay: Growth inhibition of human T47D cells at 10 uM incubated for 48 hrs by sulforhodamine B assay relative to control; type: functional; details: read-out: GI; how it was run: as §3
SR = assay: Growth inhibition of human SR cells incubated for 48 hrs by sulforhodamine B assay; type: functional
How it was run: (§4)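 NCI five-dose screen (0.01–100 µM; five concentrations plus control). Cells grown in RPMI 1640/5% FBS/2 mM L-glutamine and preincubated 24 h, with time-zero plates TCA-fixed. Drug exposure 48 h at 37 °C, followed by SRB protein staining and reading at 515 nm. GI50 is the concentration at [(Ti-Tz)/(C-Tz)]×100 = 50.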

EKVX = assay: Growth inhibition of human EKVX cells incubated for 48 hrs by sulforhodamine B assay; type: functional
How it was run: (§5)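 NCI five-dose screen covering 0.01–100 µM, prepared as 10-fold or ½-log dilutions from DMSO stock. Cells in RPMI 1640 with 5% FBS were exposed for 48 h at 37 °C after 24 h preincubation. Adherent cells were fixed with TCA (final 10%) and suspension cells were settled before fixing. Stain was SRB, read at 515 nm. GI50 = 50% reduction in net protein increase versus control, with Tz taken at drug addition.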

LOX IMVI [2] = assay: Growth inhibition of human LOX IMVI cells incubated for 48 hrs by sulforhodamine B assay; type: functional; how it was run: as §5
SK-MEL-2 = assay: Growth inhibition of human SK-MEL-2 cells incubated for 48 hrs by sulforhodamine B assay; type: functional; how it was run: as §4
IGROV-1 = assay: Growth inhibition of human IGROV-1 cells incubated for 48 hrs by sulforhodamine B assay; type: functional; how it was run: as §5
OVCAR-3 = assay: Growth inhibition of human OVCAR-3 cells incubated for 48 hrs by sulforhodamine B assay; type: functional; how it was run: as §4
OVCAR-4 = assay: Growth inhibition of human OVCAR-4 cells incubated for 48 hrs by sulforhodamine B assay; type: functional; how it was run: as §4
[3] = molecular target: T1, DNA topoisomerase 1 (Homo sapiens) (UniProt P11387); assay: Inhibition of recombinant human TOPO1 assessed as TOP1-DNA cleavage complexes at 1 uM using 3'-[32-P]-117 labeled bp DNA as substrate incubated for 30 mins by SDS-PAGE analysis relative to control
T1 sequence (whole entry): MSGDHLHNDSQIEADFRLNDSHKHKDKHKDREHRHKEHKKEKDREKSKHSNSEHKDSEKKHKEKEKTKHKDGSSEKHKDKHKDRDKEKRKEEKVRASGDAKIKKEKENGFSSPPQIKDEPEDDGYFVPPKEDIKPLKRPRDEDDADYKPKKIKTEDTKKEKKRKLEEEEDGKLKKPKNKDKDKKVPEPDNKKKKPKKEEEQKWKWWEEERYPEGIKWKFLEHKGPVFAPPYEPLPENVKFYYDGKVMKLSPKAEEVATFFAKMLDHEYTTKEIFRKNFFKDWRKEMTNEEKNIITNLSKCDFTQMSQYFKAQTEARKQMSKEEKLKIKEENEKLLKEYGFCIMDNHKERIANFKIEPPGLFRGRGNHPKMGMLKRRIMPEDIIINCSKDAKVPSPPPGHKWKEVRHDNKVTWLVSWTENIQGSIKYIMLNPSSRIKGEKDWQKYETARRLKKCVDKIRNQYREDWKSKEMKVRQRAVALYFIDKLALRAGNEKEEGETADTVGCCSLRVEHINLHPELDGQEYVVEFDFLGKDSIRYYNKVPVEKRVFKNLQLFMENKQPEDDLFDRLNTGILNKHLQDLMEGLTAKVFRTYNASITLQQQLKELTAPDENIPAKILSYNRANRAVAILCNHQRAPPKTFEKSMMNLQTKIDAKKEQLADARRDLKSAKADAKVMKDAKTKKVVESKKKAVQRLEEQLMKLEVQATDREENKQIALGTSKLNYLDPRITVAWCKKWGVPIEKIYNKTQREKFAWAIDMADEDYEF

SK-OV-3 = assay: Growth inhibition of human SK-OV-3 cells incubated for 48 hrs by sulforhodamine B assay; type: functional; how it was run: as §4

Structure (SMILES)	inhibition of growth at 10 µM (HOP-92) [%]	inhibition of growth at 10 µM (NCI-H226) [%]	inhibition of growth at 10 µM (SF-295) [%]	inhibition of growth at 10 µM (LOX IMVI [1]) [%]	inhibition of growth at 10 µM (Malme-3M) [%]	inhibition of growth at 10 µM (SK-MEL-28) [%]	inhibition of growth at 10 µM (SK-MEL-5) [%]	inhibition of growth at 10 µM (A498) [%]	inhibition of growth at 10 µM (SN12C) [%]	inhibition of growth at 10 µM (MDA-MB-231) [%]	GI50 (SR) [nM]	GI50 (EKVX) [nM]	GI50 (LOX IMVI [2]) [nM]	TGI (LOX IMVI [2]) [nM]	GI50 (SK-MEL-2) [nM]	GI50 (IGROV-1) [nM]	GI50 (OVCAR-3) [nM]	GI50 (OVCAR-4) [nM]	inhibition [3] [%]	GI50 (SK-OV-3) [nM]	also measured
COc1cc2nc(-c3ccc(Cl)cc3)cc(OCCCN3CCCCC3)c2cc1OC	62	62	62	62	62	62	62	62	62	62	373	1470	189	435	2750	838	3230	3850	20	–	inhibition of growth at 10 µM (Hs-578T): 62%; inhibition of growth at 10 µM (BT-549): 62%; inhibition of growth at 10 µM (T47D): 62%
COc1cc2nc(-c3ccc(Cl)cc3)cc(OCCCN3CCOCC3)c2cc1OC	62	62	62	62	62	62	62	62	62	62	414	1730	217	592	–	990	–	–	50	3000	inhibition of growth at 10 µM (Hs-578T): 62%; inhibition of growth at 10 µM (BT-549): 62%; inhibition of growth at 10 µM (T47D): 62%
COc1cc2nc(-c3ccc(Cl)cc3)cc(OCCCN3CCC(O)CC3)c2cc1OC	62	62	62	62	62	62	62	62	62	62	373	1330	227	589	2070	923	3240	4340	20	3170	inhibition of growth at 10 µM (Hs-578T): 62%; inhibition of growth at 10 µM (BT-549): 62%; inhibition of growth at 10 µM (T47D): 62%
COc1cc2nc(-c3ccc(C(F)(F)F)cc3)cc(OCCCN3CCCC3)c2cc1OC	–	–	–	–	–	–	–	–	–	–	133	982	116	275	1930	592	2150	3710	0	2550	–
COc1cc2nc(-c3ccc(Cl)cc3)cc(OCCCN3CCCC3)c2cc1OC	62	62	62	62	62	62	62	62	62	62	251	1210	191	446	2160	881	2710	3000	20	2420	inhibition of growth at 10 µM (Hs-578T): 62%; inhibition of growth at 10 µM (BT-549): 62%; inhibition of growth at 10 µM (T47D): 62%
COc1cc2nc(-c3ccc(C(F)(F)F)cc3)cc(OCCCN3CCCCC3)c2cc1OC	–	–	–	–	–	–	–	–	–	–	193	803	162	355	2640	651	2440	2910	20	2300	–
COc1cc2nc(-c3ccc(C(F)(F)F)cc3)cc(OCCCN3CCOCC3)c2cc1OC	–	–	–	–	–	–	–	–	–	–	242	1610	141	324	3320	830	3730	10300	50	5040	–
COc1cc2nc(-c3ccc(C(F)(F)F)cc3)cc(OCCCN3CCC(O)CC3)c2cc1OC	–	–	–	–	–	–	–	–	–	–	274	1030	190	447	3850	900	6100	9140	0	10600	–
